The source made the active and inactive calls. The calls are words filed in the database; no cut-off is given here.
Legend:
[1] = biological target: T1, NAD-dependent protein deacetylase sirtuin-1 (Homo sapiens) (UniProt Q96EB6); assay: Activation of full-length GST-tagged recombinant human SIRT1 assessed as enzyme activity obtained with subtraction of intrinsic fluorescence using p53-based untagged peptide as substrate at 50 uM after 30 mins by SIRTainty assay
T1 sequence (whole entry): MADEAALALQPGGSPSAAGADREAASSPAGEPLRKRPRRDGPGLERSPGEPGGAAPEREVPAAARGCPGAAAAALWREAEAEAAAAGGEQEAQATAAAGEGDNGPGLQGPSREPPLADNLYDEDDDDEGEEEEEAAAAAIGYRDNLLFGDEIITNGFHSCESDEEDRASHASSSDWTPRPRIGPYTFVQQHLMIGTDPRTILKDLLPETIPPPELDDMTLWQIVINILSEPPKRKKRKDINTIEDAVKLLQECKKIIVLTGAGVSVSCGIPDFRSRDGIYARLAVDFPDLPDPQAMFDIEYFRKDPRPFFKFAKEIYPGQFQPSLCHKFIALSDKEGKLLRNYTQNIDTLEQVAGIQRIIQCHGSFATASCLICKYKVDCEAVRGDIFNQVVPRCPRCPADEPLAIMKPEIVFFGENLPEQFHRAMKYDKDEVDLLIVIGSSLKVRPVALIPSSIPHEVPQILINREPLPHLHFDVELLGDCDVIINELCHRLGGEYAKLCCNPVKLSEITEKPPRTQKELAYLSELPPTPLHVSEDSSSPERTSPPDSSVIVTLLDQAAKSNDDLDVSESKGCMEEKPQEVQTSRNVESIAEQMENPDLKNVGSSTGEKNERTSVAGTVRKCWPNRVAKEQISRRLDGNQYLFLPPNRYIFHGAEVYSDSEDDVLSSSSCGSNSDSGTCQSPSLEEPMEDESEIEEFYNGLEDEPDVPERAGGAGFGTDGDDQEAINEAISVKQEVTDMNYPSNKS

[2] = biological target: T1, NAD-dependent protein deacetylase sirtuin-1 (Homo sapiens); assay: Activation of full-length GST-tagged recombinant human SIRT1 assessed as enzyme activity obtained without subtraction of intrinsic fluorescence using p53-based untagged peptide as substrate at 50 uM after 30 mins by SIRTainty assay
[3] = biological target: 3',5'-cyclic-AMP phosphodiesterase 4D (Homo sapiens) (UniProt Q08499); assay: Inhibition of recombinant human PDE4D assessed as phosphate release using cAMP as substrate at 50 uM after 60 mins by malachite green assay
Sequence of 3',5'-cyclic-AMP phosphodiesterase 4D (Homo sapiens) (Q08499 whole entry): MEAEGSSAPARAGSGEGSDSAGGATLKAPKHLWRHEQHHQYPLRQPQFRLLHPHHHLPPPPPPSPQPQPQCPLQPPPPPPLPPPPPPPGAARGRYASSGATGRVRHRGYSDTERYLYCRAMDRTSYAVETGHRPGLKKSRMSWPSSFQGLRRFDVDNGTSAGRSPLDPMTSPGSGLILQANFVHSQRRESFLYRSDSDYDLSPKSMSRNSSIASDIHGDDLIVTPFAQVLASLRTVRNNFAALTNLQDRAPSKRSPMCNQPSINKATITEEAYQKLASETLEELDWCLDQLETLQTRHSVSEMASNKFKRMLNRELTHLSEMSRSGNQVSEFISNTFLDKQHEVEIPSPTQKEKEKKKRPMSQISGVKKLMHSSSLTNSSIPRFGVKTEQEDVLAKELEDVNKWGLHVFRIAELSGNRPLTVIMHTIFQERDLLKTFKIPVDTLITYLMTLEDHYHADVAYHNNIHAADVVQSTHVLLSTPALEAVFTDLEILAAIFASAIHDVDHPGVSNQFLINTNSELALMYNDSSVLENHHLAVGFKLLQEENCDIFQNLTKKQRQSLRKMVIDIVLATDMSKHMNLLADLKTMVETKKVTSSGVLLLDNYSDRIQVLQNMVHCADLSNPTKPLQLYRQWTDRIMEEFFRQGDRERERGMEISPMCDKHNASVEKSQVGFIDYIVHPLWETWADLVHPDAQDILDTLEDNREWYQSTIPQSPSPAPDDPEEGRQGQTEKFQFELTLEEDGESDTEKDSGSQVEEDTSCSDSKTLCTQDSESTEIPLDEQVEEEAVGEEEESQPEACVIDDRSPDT
In short: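 Recombinant human PDE4D (20 mU) in 10 mM Tris-HCl pH 7.4 with cAMP substrate. Compounds at 50 µM in DMSO; rolipram 10 µM as positive control. Incubated 60 min at 37 °C, then phosphate release measured by malachite green absorbance at 620 nm. Mean of three determinations.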

HaCaT = assay: Activation of AMPK/SIRT1 in human HaCaT cells assessed as nitric oxide production at 1 uM incubated for 1 hr by DAF-2D staining-based fluorescence assay; assay type: cell-based
In short: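 HaCaT keratinocytes grown in DMEM with 10% FBS and antibiotics. Cells treated 1 h (single-point 1 µM; dose-response at 5, 25, 50 µM). 5 µM DAF-2D added to complete medium. Cells then washed in PBS, trypsinized and analysed by flow cytometry for DAF fluorescence (ex 485/em 538 nm). Read-out is % DAF-positive cells relative to DMSO control.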

[4] = biological target: T1, NAD-dependent protein deacetylase sirtuin-1 (Homo sapiens); assay: Activation of SIRT1 in human HaCaT cells assessed as H4K16 deacetylation at 1 uM after 1 hr by Western blotting method; assay type: cell-based
In short: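 HaCaT cells treated 1 h at 1 µM, DMSO as solvent control. Cells lysed in Laemmli buffer and immunoblotted for acetyl-H4K16 (1:1000), with total histone H4 as loading control. Bands quantified by densitometry. At least three independent experiments.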

[5] = biological target: T1, NAD-dependent protein deacetylase sirtuin-1 (Homo sapiens); assay: Activation of SIRT1 in […] at 1 uM by fluorimetric assay; assay type: cell-free; settings: HaCaT, TDE = time-dependent effect

Activity [1] [%]	Activity [2] [%]	Compound	further results
108	198	CCOC(=O)C1=CN(Cc2ccccc2)C=C(C(N)=O)C1c1ccccc1 (stereo not given)	
128	172	O=C(O)C1=CN(Cc2ccccc2)C=C(C(=O)O)C1c1cncs1	
143	184	CCOC(=O)C1=CN(C(=O)c2ccccc2)C=C(C(=O)OCC)C1c1ccccc1Cl	
	116	O=C(O)C1=CN(Cc2ccccc2)C=C(C(=O)O)C1c1ccc2ccccc2c1	
45	56	O=C(O)C1=CN(Cc2ccccc2)C=C(C(=O)O)C1c1ccsc1	
285	285	O=C(O)C1=CN(Cc2ccccc2)C=C(C(=O)O)C1c1ccc(-c2ccccc2)cc1	inhibition [3]: inactive
147	197	NC(=O)C1=CN(Cc2ccccc2)C=C(C(N)=O)C1c1cnc2ccccc2c1	
102	103	CC1=C(C(=O)O)C(c2ccccc2)C(C(=O)O)=C(C)N1Cc1ccccc1	
	187	CCOC(=O)C1=CN(Cc2ccccc2)C=C(C(=O)OCC)C1c1cccc2ccccc12	
127	163	CCOC(=O)C1=CN(C(=O)c2ccccc2)C=C(C(=O)OCC)C1c1cccc(Cl)c1	
	96	NC(=O)C1=CN(Cc2ccccc2)C=C(C(N)=O)C1c1ccc(-c2ccccc2)cc1	
	145	NC(=O)C1=CN(Cc2ccccc2)C=C(C(N)=O)C1c1cccc2ccccc12	
49	55	NC(=O)C1=CN(Cc2ccccc2)C=C(C(N)=O)C1c1cccs1	
62	77	NC(=O)C1=CN(Cc2ccccc2)C=C(C(N)=O)C1c1ccco1	
152	193	N#CC1=CN(Cc2ccccc2)C=C(C#N)C1c1ccccc1	
21	21	O=C(O)C1=CN(Cc2ccccc2)C=C(C(=O)O)C1c1cccs1	
207	235	CCOC(=O)C1=CN(C(=O)c2ccc3ccccc3c2)C=C(C(=O)OCC)C1c1ccccc1	inhibition [3]: inactive
130	169	CCOC(=O)C1=CN(S(=O)(=O)c2ccccc2)C=C(C(=O)OCC)C1c1ccccc1	

The remaining lines, values behind:

Compound	Activity [1] [%]	Activity [2] [%]	further results
CCOC(=O)C1=CN(C(=O)c2cnc3ccccc3n2)C=C(C(=O)OCC)C1c1ccccc1	165	206	
O=C(O)C1=CN(Cc2ccccc2)C=C(C(=O)O)C1c1cc2ccccc2s1	7	38	
CCOC(=O)C1=CN(C(=O)c2cnccn2)C=C(C(=O)OCC)C1c1ccccc1	171	242	
CCOC(=O)C1=CN(Cc2ccccc2)C=C(C(=O)OCC)C1c1cncs1	133	221	
CCOC(=O)C1=CN(C(=O)OCc2ccccc2)C=C(C(=O)OCC)C1c1ccccc1	158	206	
CCOC(=O)C1=CN(C(=O)c2ccccc2)C=C(C(=O)OCC)C1c1cccc(OC)c1	117	156	
O=C(O)C1=CN(Cc2ccccc2)C=C(C(=O)O)C1c1nccs1	132	174	
O=C(O)C1=CN(Cc2ccccc2)C=C(C(=O)O)C1c1cccc2ccccc12	94	108	
CCOC(=O)C1=CN(C(=O)c2ccccc2)C=C(C(=O)OCC)C1c1ccc(Cl)cc1	191	231	
NC(=O)C1=CN(Cc2ccccc2)C=C(C(=O)O)C1c1ccccc1 (stereo not given)	160	149	
CCOC(=O)C1=CN(Cc2ccccc2)C=C(C(=O)OCC)C1c1cc2ccccc2s1	39	139	
CCOC(=O)C1=C(C)N(Cc2ccccc2)C(C)=C(C(=O)OCC)C1c1ccccc1	114	114	
CCOC(=O)C1=CN(C(=O)c2ccccc2)C=C(C(=O)OCC)C1c1ccccc1C	140	183	
CCOC(=O)C1=CN(C(=O)c2ccccc2)C=C(C(=O)OCC)C1c1ccc(C)cc1	103	144	
CCOC(=O)C1=CN(Cc2ccccc2)C=C(C(=O)OCC)C1c1ccccc1	164	217	Activity (HaCaT): Active; inhibition [3]: inactive; Activity [4]: Active
CCOC(=O)C1=CN(Cc2ccccc2)C=C(C(=O)O)C1c1ccccc1 (stereo not given)	105	196	
NC(=O)C1=CN(Cc2ccccc2)C=C(C(N)=O)C1c1ccc2ccccc2c1	67	128	

Compound	Activity [1] [%]	Activity [2] [%]	further results
CCOC(=O)C1=CN(Cc2ccccc2)C=C(C(=O)OCC)C1c1nccs1	282	300	Activity (HaCaT): Active
CCOC(=O)C1=CN(Cc2ccccc2)C=C(C(=O)OCC)C1c1ccc2ccccc2c1	100	282	
CCOC(=O)C1=CN(Cc2ccccc2)C=C(C(=O)OCC)C1c1cccs1	117	246	
CCOC(=O)C1=CN(C(=O)c2ccccc2)C=C(C(=O)OCC)C1c1ccc(OC)cc1	131	173	
CCOC(=O)C1=CN(C(=O)c2ccccc2)C=C(C(=O)OCC)C1c1cccc(C)c1	140	186	
NC(=O)C1=CN(Cc2ccccc2)C=C(C(N)=O)C1c1cc2ccccc2s1	37	127	
CC1=C(C(N)=O)C(c2ccccc2)C(C(N)=O)=C(C)N1Cc1ccccc1	110	110	
O=C(O)C1=CN(Cc2ccccc2)C=C(C(=O)O)C1c1cnc2ccccc2c1	167	209	
CCOC(=O)C1=CN(C(=O)c2ccccc2)C=C(C(=O)OCC)C1c1ccccc1OC	127	170	
NC(=O)C1=CN(Cc2ccccc2)C=C(C(N)=O)C1c1cncs1	165	194	
CCOC(=O)C1=CN(Cc2ccccc2)C=C(C(=O)OCC)C1c1ccc(-c2ccccc2)cc1	61	61	
O=C(Nc1ccccc1-c1cn2c(CN3CCNCC3)csc2n1)c1cnc2ccccc2n1		209	
NC(=O)C1=CN(Cc2ccccc2)C=C(C(N)=O)C1c1ccsc1	97	218	
Oc1ccc(/C=C/c2cc(O)cc(O)c2)cc1			Activity [5]: Tde; Activity [4]: Active
CCOC(=O)C1=CN(Cc2ccccc2)C=C(C(=O)OCC)C1c1cnc2ccccc2c1	283	324	Activity (HaCaT): Active
CCOC(=O)C1=CN(C(=O)c2cccc3ccccc23)C=C(C(=O)OCC)C1c1ccccc1		179	
NC(=O)C1=CN(Cc2ccccc2)C=C(C(N)=O)C1c1nccs1	188	231	

Source: ChEMBL document CHEMBL4428023, “1,4-Dihydropyridines Active on the SIRT1/AMPK Pathway Ameliorate Skin Repair and Mitochondrial Function and Exhibit Inhibition of Proliferation in Cancer Cells” (J Med Chem, 2016)
